Blank lines part the entries; values can stand above or below the molecule they belong to. The source made the active and inactive calls. The rule behind the calls is not given here.
Experiments:
HT-29 [1] = experiment: cells; conditions: Homo sapiens
[2] = target: Serine/threonine-protein kinase B-raf (Homo sapiens, UniProt P15056); experiment: Inhibition of B-Raf (unknown origin) by mobility shift assay
HT-29 [3] = experiment: Antiproliferative activity against human HT-29 cells assessed as dead cells by measuring green fluorescent cells for 48 to 72 hrs by IncuCyte live-cell imaging assay; assay type: functional, cell-based
Outline: (§1)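 HT-29 cells (5×10^3/well) in DMEM with 10% FBS, cultured 24 h at 37 °C, 5% CO2, then treated with graded concentrations of compound; 0.1% DMSO vehicle control. YOYO-1 iodide DNA dye added; green-fluorescent cells counted as dead, imaged every 2 h for 72 h in an IncuCyte system. Three replicates; mean ± SD of three independent experiments.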

[4] = target: Insulin-like growth factor 1 receptor (Homo sapiens, UniProt P08069); experiment: Inhibition of IGF1R (unknown origin) by mobility shift assay
Chain of Insulin-like growth factor 1 receptor (P08069 31-736 limits assumed): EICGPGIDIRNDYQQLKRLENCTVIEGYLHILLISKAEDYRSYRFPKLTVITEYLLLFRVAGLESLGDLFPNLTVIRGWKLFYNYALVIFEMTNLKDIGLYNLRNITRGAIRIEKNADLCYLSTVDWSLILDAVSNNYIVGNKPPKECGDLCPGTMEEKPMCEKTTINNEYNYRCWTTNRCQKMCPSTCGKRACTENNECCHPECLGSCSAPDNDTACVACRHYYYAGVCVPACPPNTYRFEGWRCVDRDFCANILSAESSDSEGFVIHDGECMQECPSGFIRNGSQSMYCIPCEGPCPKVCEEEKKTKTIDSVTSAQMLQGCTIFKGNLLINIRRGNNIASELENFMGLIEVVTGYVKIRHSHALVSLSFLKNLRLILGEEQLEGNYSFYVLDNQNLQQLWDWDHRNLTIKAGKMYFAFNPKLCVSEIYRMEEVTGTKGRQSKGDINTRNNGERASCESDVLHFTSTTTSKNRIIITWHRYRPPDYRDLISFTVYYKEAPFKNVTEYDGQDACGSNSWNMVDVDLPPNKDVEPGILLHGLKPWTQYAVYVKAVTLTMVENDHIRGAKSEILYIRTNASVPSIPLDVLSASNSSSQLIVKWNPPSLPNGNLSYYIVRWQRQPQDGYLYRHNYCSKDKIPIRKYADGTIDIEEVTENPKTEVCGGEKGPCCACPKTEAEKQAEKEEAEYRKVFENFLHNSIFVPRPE
Chain of Insulin-like growth factor 1 receptor (P08069 741-1367 limits assumed): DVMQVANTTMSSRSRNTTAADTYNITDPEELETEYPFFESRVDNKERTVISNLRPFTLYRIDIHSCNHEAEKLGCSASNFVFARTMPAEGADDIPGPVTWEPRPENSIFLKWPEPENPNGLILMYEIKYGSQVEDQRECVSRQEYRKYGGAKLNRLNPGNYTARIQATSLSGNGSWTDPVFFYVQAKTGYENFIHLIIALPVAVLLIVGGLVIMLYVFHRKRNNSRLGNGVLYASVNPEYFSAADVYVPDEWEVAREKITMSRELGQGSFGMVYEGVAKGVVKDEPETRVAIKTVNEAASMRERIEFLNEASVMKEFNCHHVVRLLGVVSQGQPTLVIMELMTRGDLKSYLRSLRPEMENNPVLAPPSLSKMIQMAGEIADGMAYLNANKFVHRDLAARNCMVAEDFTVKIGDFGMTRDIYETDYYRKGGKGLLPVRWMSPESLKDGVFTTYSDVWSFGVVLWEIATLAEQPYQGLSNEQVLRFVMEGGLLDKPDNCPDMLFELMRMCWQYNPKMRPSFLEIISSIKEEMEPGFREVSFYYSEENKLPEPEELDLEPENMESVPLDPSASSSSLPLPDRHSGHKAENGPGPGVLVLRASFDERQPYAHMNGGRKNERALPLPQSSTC

HT-29 [5] = experiment: Cell cycle arrest in human HT-29 cells assessed as accumulation in G2/M phase at 1 ug/ml incubated for 48 hrs by propidium iodide base flow cytometry analysis (reference value: 2.4%); assay type: functional; conditions: dose 1 µg/ml
HT-29 [6] = experiment: Antiproliferative activity against human HT-29 cells assessed as dead cells by measuring green fluorescent cells at 5 ug/mL for 72 hrs by IncuCyte live-cell imaging assay; assay type: functional, cell-based; conditions: dose 5.0 µg/ml
Outline: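 HT-29 cells (5×10^3 per well) in DMEM with 10% FBS at 37 °C, 5% CO2; compound added after 24 h culture. YOYO-1 iodide added, green-fluorescent cells counted as dead; live-cell imaging every 2 h for 72 h; three replicates; mean ± SD of three independent experiments.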

[7] = target: Macrophage-stimulating protein receptor (Homo sapiens, UniProt Q04912); experiment: Inhibition of Ron (unknown origin) using FAM-labelled peptide and ATP incubated for 10 mins by mobility shift assay
HT-29 [8] = experiment: Cytotoxicity against human HT-29 cells assessed as reduction in cell viability at 5 ug/mL by MTT assay; assay type: functional, cell-based; conditions: dose 5.0 µg/ml
HT-29 [9] = experiment: Cell cycle arrest in human HT-29 cells assessed as accumulation in S phase at 0.3 ug/ml incubated for 48 hrs by propidium iodide base flow cytometry analysis (reference value: 22.4%); assay type: functional; conditions: dose 0.3 µg/ml
[10] = target: T1, Hepatocyte growth factor receptor (Homo sapiens, UniProt P08581); experiment: Inhibition of c-Met (unknown origin) using FAM-labelled peptide and ATP incubated for 10 mins by mobility shift assay
T1 sequence (P08581 whole entry): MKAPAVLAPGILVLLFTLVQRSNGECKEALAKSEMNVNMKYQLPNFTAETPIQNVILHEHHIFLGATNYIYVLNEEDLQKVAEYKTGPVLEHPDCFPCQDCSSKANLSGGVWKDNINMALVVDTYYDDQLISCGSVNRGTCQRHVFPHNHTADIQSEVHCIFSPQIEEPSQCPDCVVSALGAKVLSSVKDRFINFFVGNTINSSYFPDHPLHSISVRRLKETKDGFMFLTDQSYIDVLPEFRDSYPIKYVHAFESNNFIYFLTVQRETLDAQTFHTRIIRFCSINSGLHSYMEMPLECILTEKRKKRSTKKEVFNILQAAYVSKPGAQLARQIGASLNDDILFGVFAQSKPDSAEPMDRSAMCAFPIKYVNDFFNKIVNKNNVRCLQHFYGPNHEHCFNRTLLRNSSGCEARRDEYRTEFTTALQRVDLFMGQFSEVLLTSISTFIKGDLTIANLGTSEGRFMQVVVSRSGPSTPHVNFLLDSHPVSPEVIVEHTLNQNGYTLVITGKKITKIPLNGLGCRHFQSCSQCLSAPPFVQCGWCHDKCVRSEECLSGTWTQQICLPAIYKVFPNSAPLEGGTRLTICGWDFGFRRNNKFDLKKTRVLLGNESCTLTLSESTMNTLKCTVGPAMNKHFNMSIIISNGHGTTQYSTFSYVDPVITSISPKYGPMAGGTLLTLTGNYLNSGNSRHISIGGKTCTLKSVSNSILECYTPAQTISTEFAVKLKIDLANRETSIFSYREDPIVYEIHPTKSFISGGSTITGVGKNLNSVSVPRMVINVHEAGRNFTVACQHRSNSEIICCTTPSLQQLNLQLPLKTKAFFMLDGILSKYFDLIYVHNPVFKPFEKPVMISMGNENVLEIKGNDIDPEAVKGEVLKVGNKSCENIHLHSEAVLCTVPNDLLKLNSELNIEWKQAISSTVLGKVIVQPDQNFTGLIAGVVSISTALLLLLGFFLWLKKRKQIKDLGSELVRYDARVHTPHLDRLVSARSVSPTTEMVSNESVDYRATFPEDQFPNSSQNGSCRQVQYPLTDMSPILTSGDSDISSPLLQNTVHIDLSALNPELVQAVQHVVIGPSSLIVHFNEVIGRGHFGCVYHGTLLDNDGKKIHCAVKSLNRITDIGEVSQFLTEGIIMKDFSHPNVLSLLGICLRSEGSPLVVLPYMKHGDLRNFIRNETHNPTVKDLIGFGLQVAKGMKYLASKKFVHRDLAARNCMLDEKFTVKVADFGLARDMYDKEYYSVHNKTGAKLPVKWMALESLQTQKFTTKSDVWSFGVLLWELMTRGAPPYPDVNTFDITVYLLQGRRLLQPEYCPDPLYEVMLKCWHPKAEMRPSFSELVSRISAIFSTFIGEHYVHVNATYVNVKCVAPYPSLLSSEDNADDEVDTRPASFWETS

FHC [11] = experiment: Cytotoxicity aganist human FHC at 10 ug/ml measured after 72 hrs by IncuCyte live-cell imaging assay
HT-29 [12] = experiment: Cell cycle arrest in human HT-29 cells assessed as accumulation in G0/G1 phase at 3 ug/ml incubated for 48 hrs by propidium iodide base flow cytometry analysis (reference value: 71.6%); assay type: functional; conditions: dose 3 µg/ml
HT-29 [13] = experiment: Cell cycle arrest in human HT-29 cells assessed as accumulation in G0/G1 phase at 0.3 ug/ml incubated for 48 hrs by propidium iodide base flow cytometry analysis (reference value: 71.6%); assay type: functional; conditions: dose 0.3 µg/ml
[14] = target: Proto-oncogene tyrosine-protein kinase Src (Homo sapiens, UniProt P12931); experiment: Inhibition of c-Src (unknown origin) using FAM-labelled peptide and ATP incubated for 10 mins by mobility shift assay
Chain of Proto-oncogene tyrosine-protein kinase Src (P12931 2-536 limits assumed): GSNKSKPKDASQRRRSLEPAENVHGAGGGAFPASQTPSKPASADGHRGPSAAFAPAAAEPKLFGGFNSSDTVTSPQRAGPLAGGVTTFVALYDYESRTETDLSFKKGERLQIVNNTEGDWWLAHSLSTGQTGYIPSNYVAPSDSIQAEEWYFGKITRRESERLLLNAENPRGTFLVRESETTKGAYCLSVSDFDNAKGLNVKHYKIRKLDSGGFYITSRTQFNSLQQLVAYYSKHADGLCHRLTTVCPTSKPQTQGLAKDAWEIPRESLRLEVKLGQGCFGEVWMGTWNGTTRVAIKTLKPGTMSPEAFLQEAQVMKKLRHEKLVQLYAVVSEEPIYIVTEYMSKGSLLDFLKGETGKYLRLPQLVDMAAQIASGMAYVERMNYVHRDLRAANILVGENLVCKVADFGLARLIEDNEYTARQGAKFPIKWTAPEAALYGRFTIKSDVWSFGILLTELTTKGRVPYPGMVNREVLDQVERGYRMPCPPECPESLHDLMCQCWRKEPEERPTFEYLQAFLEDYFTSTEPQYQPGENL

HT-29 [15] = experiment: Cell cycle arrest in human HT-29 cells assessed as accumulation in G2/M phase at 0.3 ug/ml incubated for 48 hrs by propidium iodide base flow cytometry analysis (reference value: 2.4%); assay type: functional; conditions: dose 0.3 µg/ml
[16] = target: T2, Tyrosine-protein kinase receptor UFO (Homo sapiens, UniProt P30530); experiment: Inhibition of AXL (unknown origin) using FAM-labelled peptide and ATP incubated for 10 mins by mobility shift assay
T2 sequence (P30530 whole entry): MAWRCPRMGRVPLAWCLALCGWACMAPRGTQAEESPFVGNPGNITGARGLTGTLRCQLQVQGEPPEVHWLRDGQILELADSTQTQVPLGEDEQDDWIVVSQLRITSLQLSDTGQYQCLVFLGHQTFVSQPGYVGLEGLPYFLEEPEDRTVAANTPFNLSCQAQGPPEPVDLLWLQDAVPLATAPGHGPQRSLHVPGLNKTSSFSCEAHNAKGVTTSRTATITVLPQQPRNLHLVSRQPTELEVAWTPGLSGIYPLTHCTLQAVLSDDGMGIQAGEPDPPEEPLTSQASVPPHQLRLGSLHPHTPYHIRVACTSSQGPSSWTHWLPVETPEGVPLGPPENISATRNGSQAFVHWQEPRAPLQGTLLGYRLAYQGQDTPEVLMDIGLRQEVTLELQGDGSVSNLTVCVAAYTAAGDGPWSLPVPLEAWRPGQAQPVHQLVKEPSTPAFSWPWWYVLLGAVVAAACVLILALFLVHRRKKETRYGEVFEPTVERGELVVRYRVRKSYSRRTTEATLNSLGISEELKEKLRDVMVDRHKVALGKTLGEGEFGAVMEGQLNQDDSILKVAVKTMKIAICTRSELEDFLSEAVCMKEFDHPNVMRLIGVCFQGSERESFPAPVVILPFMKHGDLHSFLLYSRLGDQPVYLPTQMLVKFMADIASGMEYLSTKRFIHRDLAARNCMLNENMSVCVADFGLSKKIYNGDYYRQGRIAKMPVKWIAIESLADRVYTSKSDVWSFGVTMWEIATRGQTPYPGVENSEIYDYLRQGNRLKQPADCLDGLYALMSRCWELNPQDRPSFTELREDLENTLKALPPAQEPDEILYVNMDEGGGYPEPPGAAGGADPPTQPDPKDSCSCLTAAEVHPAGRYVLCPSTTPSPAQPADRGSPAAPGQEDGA

[17] = target: Platelet-derived growth factor receptor alpha (Homo sapiens, UniProt P16234); experiment: Inhibition of PDGFR alpha (unknown origin) by mobility shift assay
HT-29 [18] = experiment: Cell cycle arrest in human HT-29 cells assessed as accumulation in G2/M phase at 3 ug/ml incubated for 48 hrs by propidium iodide base flow cytometry analysis (reference value: 2.4%); assay type: functional; conditions: dose 3 µg/ml
[19] = target: T1, Hepatocyte growth factor receptor; experiment: Inhibition of c-Met (unknown origin) using FAM-labelled peptide and ATP incubated for 10 mins by mobility shift assay relative to control
FHC [20] = experiment: Antiproliferative activity aganist human FHC at 10 ug/ml measured after 72 hrs by MTT assay; assay type: cell-based; conditions: at 10 µg/mL
HT-29 [21] = experiment: Cell cycle arrest in human HT-29 cells assessed as accumulation in G0/G1 phase at 1 ug/ml incubated for 48 hrs by propidium iodide base flow cytometry analysis (reference value: 71.6%); assay type: functional; conditions: dose 1 µg/ml
HT-29 [22] = experiment: Cell cycle arrest in human HT-29 cells assessed as accumulation in S phase at 1 ug/ml incubated for 48 hrs by propidium iodide base flow cytometry analysis (reference value: 22.4%); assay type: functional; conditions: dose 1 µg/ml
HT-29 [23] = experiment: Antiproliferative activity against human HT-29 cells assessed as dead cells by measuring green fluorescent cells at 1 to 3 ug/mL by IncuCyte live-cell imaging assay; assay type: functional, cell-based
Outline: as §1

HT-29 [24] = experiment: Cytotoxicity against human HT-29 cells assessed as reduction in cell viability measured after 36 hrs by MTT assay; assay type: functional, cell-based; conditions: dose 0.56-1.67 µg/ml
HT-29 [25] = experiment: Cytotoxicity against human HT-29 cells assessed as reduction in cell viability measured at 0.56 to 1.67 microg/ml by IncuCyte live-cell imaging assay; conditions: dose 0.56-1.67 µg/ml, TDE = time-dependent effect
[26] = target: Mast/stem cell growth factor receptor Kit (Homo sapiens, UniProt P10721); experiment: Inhibition of c-Kit (unknown origin) using FAM-labelled peptide and ATP incubated for 10 mins by mobility shift assay
Chain of Mast/stem cell growth factor receptor Kit (P10721 whole entry): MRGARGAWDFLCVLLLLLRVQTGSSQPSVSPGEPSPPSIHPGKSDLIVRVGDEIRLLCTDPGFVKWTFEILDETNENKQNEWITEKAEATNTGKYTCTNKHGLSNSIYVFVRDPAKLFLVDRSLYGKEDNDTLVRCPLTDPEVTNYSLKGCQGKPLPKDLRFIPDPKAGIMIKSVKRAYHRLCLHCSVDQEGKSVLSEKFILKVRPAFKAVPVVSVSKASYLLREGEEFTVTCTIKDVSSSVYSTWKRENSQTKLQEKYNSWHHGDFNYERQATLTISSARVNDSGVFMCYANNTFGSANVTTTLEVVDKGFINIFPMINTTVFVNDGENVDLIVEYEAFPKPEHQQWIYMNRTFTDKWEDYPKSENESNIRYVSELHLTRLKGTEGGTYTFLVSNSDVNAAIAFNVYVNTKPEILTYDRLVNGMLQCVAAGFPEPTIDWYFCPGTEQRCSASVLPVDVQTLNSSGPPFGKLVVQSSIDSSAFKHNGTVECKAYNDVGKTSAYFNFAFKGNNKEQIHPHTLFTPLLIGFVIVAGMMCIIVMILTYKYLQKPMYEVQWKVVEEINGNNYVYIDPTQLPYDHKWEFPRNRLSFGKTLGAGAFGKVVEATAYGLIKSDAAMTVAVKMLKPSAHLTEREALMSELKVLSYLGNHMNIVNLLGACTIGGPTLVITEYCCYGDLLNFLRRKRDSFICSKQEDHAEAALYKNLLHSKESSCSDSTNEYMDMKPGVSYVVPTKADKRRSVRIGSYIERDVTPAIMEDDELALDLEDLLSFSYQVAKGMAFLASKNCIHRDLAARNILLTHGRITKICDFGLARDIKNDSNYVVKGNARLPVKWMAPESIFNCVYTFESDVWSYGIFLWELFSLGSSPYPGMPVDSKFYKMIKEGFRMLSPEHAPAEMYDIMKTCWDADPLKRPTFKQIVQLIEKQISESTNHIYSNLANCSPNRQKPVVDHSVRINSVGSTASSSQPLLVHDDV

HT-29 [27] = experiment: Cell cycle arrest in human HT-29 cells assessed as accumulation in S phase at 3 ug/ml incubated for 48 hrs by propidium iodide base flow cytometry analysis (reference value: 22.4%); assay type: functional; conditions: dose 3 µg/ml
FHC [28] = experiment: Cytotoxicity aganist human FHC at 0.19 ug/ml measured after 72 hrs by IncuCyte live-cell imaging assay

Chain of Serine/threonine-protein kinase B-raf (P15056 whole entry): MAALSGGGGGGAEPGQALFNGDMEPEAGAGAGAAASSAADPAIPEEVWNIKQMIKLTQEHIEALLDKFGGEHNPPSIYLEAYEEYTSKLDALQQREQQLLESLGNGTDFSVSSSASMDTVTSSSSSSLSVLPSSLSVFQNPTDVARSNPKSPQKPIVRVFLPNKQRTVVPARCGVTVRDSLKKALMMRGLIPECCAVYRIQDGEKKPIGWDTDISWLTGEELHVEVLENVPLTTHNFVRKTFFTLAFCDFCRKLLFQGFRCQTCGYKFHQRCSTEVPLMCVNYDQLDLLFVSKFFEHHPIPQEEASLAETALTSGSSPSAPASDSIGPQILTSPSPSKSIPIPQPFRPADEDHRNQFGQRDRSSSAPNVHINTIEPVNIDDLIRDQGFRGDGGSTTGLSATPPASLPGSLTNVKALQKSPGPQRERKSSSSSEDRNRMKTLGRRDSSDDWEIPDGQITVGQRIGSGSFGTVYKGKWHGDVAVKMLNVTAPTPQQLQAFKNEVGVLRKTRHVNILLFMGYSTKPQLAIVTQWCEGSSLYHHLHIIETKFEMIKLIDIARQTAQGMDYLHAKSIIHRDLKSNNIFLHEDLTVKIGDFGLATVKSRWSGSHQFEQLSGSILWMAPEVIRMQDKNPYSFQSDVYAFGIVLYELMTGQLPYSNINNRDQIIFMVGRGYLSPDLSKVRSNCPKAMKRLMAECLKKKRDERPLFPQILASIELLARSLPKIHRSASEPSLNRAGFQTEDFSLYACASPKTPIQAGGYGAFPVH

SMILES: COc1cc2c(Oc3ccc(NC(=O)NN4C(=O)CSC4c4ccc(F)cc4)cc3)ccnc2cc1OC1CCN(C(=O)NCc2ccccc2)CC1 (configuration not stated)
IC50 (HT-29 [1]): 6.6 µM

SMILES: COc1cc2c(Oc3cccc(NC(=O)NN4C(=O)CSC4c4c(F)cccc4F)c3)ccnc2cc1OC1CCN(C(=O)NC(C)C)CC1 (configuration not stated)
IC50 (HT-29 [1]): > 10 µM

SMILES: COc1cc2c(Oc3ccc(NC(=O)NN4C(=O)CSC4c4c(F)cccc4F)cc3)ccnc2cc1OC1CCN(C(=O)NC(C)C)CC1 (configuration not stated)
IC50 [2]: > 10 µM
Activity (HT-29 [3]; dose 1-3 µg/ml, time 48-72 hrs): Dose-dependent effect
IC50 [4]: > 10 µM
Activity (HT-29 [5]): 4.3%
Activity (HT-29 [6]): Active
IC50 [7]: 0.122 µM
Activity (HT-29 [8]): Active
Activity (HT-29 [9]): 19.7%
IC50 [10]: 0.382 µM
Activity (FHC [11]): Toxic
Activity (HT-29 [12]): 71.2%
Activity (HT-29 [13]): 71.3%
IC50 (HT-29 [1]): 0.31 µM
IC50 [14]: 0.421 µM
Activity (HT-29 [15]): 3.8%
IC50 [16]: 0.632 µM
IC50 [17]: 0.384 µM
Activity (HT-29 [18]): 4.4%
IC50 [19]: 0.382 µM
Activity (FHC [20]): 26.7%
Activity (HT-29 [21]): 71.5%
Activity (HT-29 [22]): 20.3%
Activity (HT-29 [23]; dose 1-3 µg/ml, time 48-72 hrs, TDE = time-dependent effect): Tde
Activity (HT-29 [24]): Dose-dependent effect
Activity (HT-29 [25]): Tde
IC50 [26]: > 10 µM
Activity (HT-29 [27]): 18.3%

SMILES: COc1cc2c(Sc3ccc(NC(=O)NN4C(=O)CSC4c4c(F)cccc4F)cc3)cc(N)nc2cc1OC1CCN(C(=O)NC(C)C)CC1 (configuration not stated)
IC50 (HT-29 [1]): 5.6 µM

SMILES: CCCCNC(=O)N1CCC(Oc2cc3nccc(Oc4ccc(NC(=O)NN5C(=O)CSC5c5ccc(F)cc5)cc4)c3cc2OC)CC1 (configuration not stated)
IC50 (HT-29 [1]): 1.7 µM

SMILES: CCNC(=O)N1CCC(Oc2cc3nccc(Oc4ccc(NC(=O)NN5C(=O)CSC5c5ccc(F)cc5)cc4)c3cc2OC)CC1 (configuration not stated)
IC50 (HT-29 [1]): 2.25 µM

SMILES: COc1cc2c(Oc3ccc(NC(=O)NN4C(=O)CSC4c4ccccc4)cc3)ccnc2cc1OC1CCN(C(=O)NC(C)C)CC1 (configuration not stated)
IC50 (HT-29 [1]): 1.26 µM

SMILES: CNC(=O)c1cc(Oc2ccc(NC(=O)Nc3ccc(Cl)c(C(F)(F)F)c3)c(F)c2)ccn1 [REGORAFENIB]
Activity (HT-29 [3]): Active
Activity (HT-29 [6]): Active
Activity (HT-29 [8]): inactive
Activity (FHC [11]): Toxic
Activity (HT-29 [12]): 78.5%
Activity (FHC [28]): Toxic
IC50 (HT-29 [1]): 2.87 µM
Activity (HT-29 [18]): 2%
Activity (FHC [20]): 13.5%
AC50 (HT-29 [23]): Active
Activity (HT-29 [24]): inactive
Activity (HT-29 [27]): 15.7%

SMILES: COc1cc2c(Oc3ccc(NC(=O)NN4C(=O)CSC4c4ccc(F)c(F)c4)cc3)ccnc2cc1OC1CCN(C(=O)NC(C)C)CC1 (configuration not stated)
IC50 (HT-29 [1]): 1.06 µM

SMILES: COc1cc2c(Sc3ccc(NC(=O)NN4C(=O)CSC4c4c(F)cccc4F)cc3)ccnc2cc1OC1CCCN(C(=O)NC(C)C)C1 (configuration not stated)
IC50 (HT-29 [1]): > 10 µM

SMILES: COc1cc2c(Oc3ccc(NC(=O)NN4C(=O)CSC4c4ccc(F)cc4)cc3)ccnc2cc1OC1CCN(C(=O)NC2CCCCC2)CC1 (configuration not stated)
IC50 (HT-29 [1]): 3.42 µM

SMILES: COc1cc2nccc(Sc3ccc(NC(=O)NN4C(=O)CSC4c4c(F)cccc4F)cc3)c2cc1OCC1CCN(C(=O)NC(C)C)CC1 (configuration not stated)
IC50 (HT-29 [1]): > 10 µM

SMILES: COc1cc2c(Oc3ccc(NC(=O)NN4C(=O)CSC4c4ccc(F)cc4F)cc3)ccnc2cc1OC1CCN(C(=O)NC(C)C)CC1 (configuration not stated)
IC50 (HT-29 [1]): 0.95 µM

The remaining molecules from weak to strong by IC50 (HT-29 [1]), led by results:

IC50 (HT-29 [1]): 0.91 µM
SMILES: COc1cc2c(Oc3ccc(NC(=O)NN4C(=O)CSC4c4c(F)cc(F)cc4F)cc3)ccnc2cc1OC1CCN(C(=O)NC(C)C)CC1 (configuration not stated)

IC50 (HT-29 [1]): 0.86 µM
SMILES: COc1cc2c(Oc3ccc(NC(=O)NN4C(=O)CSC4c4ccc(F)cc4)cc3)ccnc2cc1OC1CCN(C(=O)NC(C)C)CC1 (configuration not stated)

IC50 (HT-29 [1]): 0.79 µM
SMILES: COc1cc2c(Oc3ccc(NC(=O)NN4C(=O)CSC4c4cccc(F)c4F)cc3)ccnc2cc1OC1CCN(C(=O)NC(C)C)CC1 (configuration not stated)

IC50 (HT-29 [1]): 0.67 µM
SMILES: COc1cc2c(Oc3ccc(NC(=O)NN4C(=O)CSC4c4cccc(F)c4)cc3)ccnc2cc1OC1CCN(C(=O)NC(C)C)CC1 (configuration not stated)

IC50 (HT-29 [1]): 0.42 µM
SMILES: COc1cc2c(Sc3ccc(NC(=O)NN4C(=O)CSC4c4c(F)cccc4F)cc3)ccnc2cc1OC1CCN(C(=O)NC(C)C)CC1 (configuration not stated)

IC50 (HT-29 [1]): 0.41 µM
SMILES: COc1cc2c(Oc3ccc(NC(=O)NN4C(=O)CSC4c4ccccc4F)cc3)ccnc2cc1OC1CCN(C(=O)NC(C)C)CC1 (configuration not stated)

IC50 (HT-29 [1]): 0.39 µM
SMILES: COc1cc2c(Sc3ccc(NC(=O)NN4C(=O)CSC4c4c(F)cccc4F)cc3)ccnc2cc1OCC1CCN(C(=O)NC(C)C)CC1 (configuration not stated)

— ChEMBL document CHEMBL4706527, “Identification of novel quinoline analogues bearing thiazolidinones as potent kinase inhibitors for the treatment of colorectal cancer” (Eur J Med Chem, 2020)
